Consider 13 molecules from ChEMBL document CHEMBL1125548, “Synthesis and pharmacological studies of N-substituted 6-[(2-aminoethyl)amino]-1,3-dimethyl-2,4(1H,3H)-pyrimidinediones, novel class III antiarrhythmic agents” (1992).

Each structure is given as a SMILES string.

For experiment [1], the system named is Canis familiaris. Put plainly: Percentage change of the duration of action potential at 75% repolarization was measured before and after the administration at 10.0 ug/mL. The experiment is classed as functional, Canis lupus familiaris. The procedure, abridged: (§1)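 Canine right-ventricular Purkinje fibers (mongrel dogs 7–11 kg, thiopental-anesthetized) superfused with Tyrode's (pH 7.5, 36 °C, gassed 95% O2/5% CO2). Compounds diluted from 1 mM water stock and added cumulatively. Readings taken 20 min after solution exchange. Result given as percent change in action potential duration.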

Experiment [2] has as its system Canis familiaris. The experiment is described as follows: Concentration required for 50% inhibition of tachycardia induced by isoproterenol (0.5ug/mL, iv) in anesthetized dog. The experiment is classed as functional. The note with it: Canis lupus familiaris, read-out: ID50 (the source's name).
Experiment [3] concerns Canis familiaris. Put plainly: The percentage change of the duration of action potential at 75% repolarization was measured before and after the administration at 3.0 ug/mL. The experiment is classed as functional, Canis lupus familiaris. The procedure, abridged: as §1
The subject of experiment [4] is Canis familiaris. The experiment is described as follows: The prolongation effect of the atrial and ventricular effective refractory period was measured before and after the administration at 0.3 mg/kg. The experiment is classed as functional, Canis lupus familiaris, Cardiac atrium. The procedure, abridged:
(§2)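 In vivo, mongrel dogs of either sex (7–13 kg), anesthetized with pentobarbital sodium 30 mg/kg iv. Left femoral artery cannulated for arterial pressure, femoral vein for drug dosing. Effective refractory period measured before and after administration.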

The subject of experiment [5] is Canis familiaris. The experiment is described as follows: The prolongation effect of the atrial and ventricular effective refractory period was measured before and after the administration at 0.1 mg/kg. In kind it is functional, Canis lupus familiaris, Cardiac atrium. The note with it: dose 1.0 mg/kg; in the assay text read “1.0 mg/kg” for “0.1 mg/kg”. Summed up:
as §2

Experiment [6] concerns Canis familiaris. The experiment is described as follows: The prolongation effect of the atrial and ventricular effective refractory period was measured before and after the administration at 3 mg/kg. The experiment is classed as functional, Canis lupus familiaris, Cardiac atrium. The procedure, abridged:
as §2

In experiment [7] the test system is Canis familiaris. Put plainly: The percentage change of the duration of action potential at 75% repolarization was measured before and after the administration at 1.0 ug/mL. The experiment is classed as functional, Canis lupus familiaris. Summed up:
as §1

Experiment [8] has as its system Canis familiaris. The experiment is described as follows: The percentage change in the effective refractory period was measured before and after the administration at 0.1 mg/kg. In kind it is functional, Canis lupus familiaris. The note with it: dose 1.0 mg/kg; in the assay text read “1.0 mg/kg” for “0.1 mg/kg”. Summed up:
as §2

On to `CCO.Cn1c(NCCNCC(O)COc2ccccc2)cc(=O)n(C)c1=O` (stereo not drawn), for which the figures for the APD75 with Canis familiaris [1] and in the experiment on Canis familiaris [3] were 10.1% and 6.9%, respectively. Further, in the experiment on Canis familiaris [2], the ED50 amounted to 0.01 mg/kg.
Regarding `Cl.Cn1c(N2CCN(CCCOc3ccc(NS(C)(=O)=O)cc3)CC2)cc(=O)n(C)c1=O`, the results for the ERP in the experiment on Canis familiaris [4], in the experiment on Canis familiaris [5] and in the experiment on Canis familiaris [6] were 7.1%, 9.3% and 16.4%, respectively. Besides, the APD75 in the experiment on Canis familiaris [1] amounted to 10%; in the experiment on Canis familiaris [7] it was 1%; with Canis familiaris [3] it was 3%.
Regarding `Cl.Cn1c(N2CCN(CCc3ccc([N+](=O)[O-])cc3)CC2)cc(=O)n(C)c1=O`, the APD75 in the experiment with Canis familiaris [7] was 43%.
In the experiment with Canis familiaris [5], `CO.Cl.Cn1c(N2CCN(CCCOc3cccc([N+](=O)[O-])c3)CC2)cc(=O)n(C)c1=O` gave an ERP of 7%. The APD75 with Canis familiaris [7] is listed as 15%; in the experiment on Canis familiaris [3], 34%.
As to `Cl.Cn1c(N2CCN(CCCOc3cccc(Cl)c3)CC2)cc(=O)n(C)c1=O`, the APD75 came out at 7% in the experiment with Canis familiaris [1] and 6% with Canis familiaris [3].
For the molecule `Cl.Cn1c(N2CCN(CCCOc3ccccc3[N+](=O)[O-])CC2)cc(=O)n(C)c1=O`, in the experiment with Canis familiaris [8], the ERP is on record as 6.8%. In addition, the APD75 in the experiment with Canis familiaris [1] is reported as 39%; with Canis familiaris [3], 18%.
Regarding `Cl.Cl.Cn1c(N2CCN(CCCOc3ccc(N)cc3)CC2)cc(=O)n(C)c1=O`, in the experiment with Canis familiaris [3], the APD75 came to 4%.
In the experiment with Canis familiaris [8], `Cl.Cl.Cn1c(N2CCN(CCCOc3ccc([N+](=O)[O-])cc3)CC2)cc(=O)n(C)c1=O` yielded an ERP of 15.8%. Further, the results for the APD75 with Canis familiaris [1], in the experiment on Canis familiaris [7] and with Canis familiaris [3] were 30%, 17% and 22%, respectively.
In the case of `Cn1c(NCCNCCCOc2ccccc2)cc(=O)n(C)c1=O`, the APD75 was 4% in the experiment with Canis familiaris [7] and 11.9% with Canis familiaris [3]. Further, in the experiment with Canis familiaris [2], the ED50 was 0.1 mg/kg.
With `Cl.Cn1c(N2CCN(CCCCc3ccc([N+](=O)[O-])cc3)CC2)cc(=O)n(C)c1=O`, the APD75 with Canis familiaris [1] is recorded as 25%; in the experiment with Canis familiaris [3] it was 17%.
On the same counts, the results for `Cl.Cn1c(N2CCN(CCCOc3ccccc3Cl)CC2)cc(=O)n(C)c1=O` are 7% and 0%.
Molecule `CNS(=O)(=O)c1ccc(OCCCN2CCN(c3cc(=O)n(C)c(=O)n3C)CC2)cc1.Cl` returned an APD75 in the experiment on Canis familiaris [3] of 0%.
Turning to `CCN(CCCc1ccc([N+](=O)[O-])cc1)CCNc1cc(=O)n(C)c(=O)n1C.Cl`, the APD75 in the experiment with Canis familiaris [7] is reported as 11%; in the experiment with Canis familiaris [3], 16%.
